From ChEMBL document CHEMBL5058577, “EUbOPEN Chemogenomics Library 2 (Multiplex)” (2022)

System: Fibroblast
Experiment: Multiplex assay against human fibroblast
Type: toxicity, cell-based
In short: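 Cells were classed with CellPathfinder machine-learning gating, first as Hoechst high-intensity objects or normal cells, then (normal cells) as healthy, pyknosed or fragmented nuclei, and finally (pyknosed cells) as mitotic or apoptotic. Staining of live cells at seeding used Hoechst33342, BioTracker Green Microtubule Cytoskeleton Dye, MitoTracker Red and Annexin V Alexa Fluor 680, with imaging on a CQ1 microscope at 37°C and 5% CO2 after compound addition. Tubulin, mitochondrial-mass and membrane-permeability phenotypes are per cents of healthy-nucleus cells.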

[1] = 12 h, 1 µM, compound concentration 1 uM, replicate 1
[2] = 12 h, 1 µM, compound concentration 1 uM, replicate 2
[3] = 12 h, 10 µM, compound concentration 10 uM, replicate 1
[4] = 12 h, 10 µM, compound concentration 10 uM, replicate 2
[5] = 24 h, 1 µM, compound concentration 1 uM, replicate 1
[6] = 24 h, 1 µM, compound concentration 1 uM, replicate 2
[7] = 24 h, 10 µM, compound concentration 10 uM, replicate 1
[8] = 24 h, 10 µM, compound concentration 10 uM, replicate 2
[9] = 48 h, 1 µM, compound concentration 1 uM, replicate 1
[10] = 48 h, 1 µM, compound concentration 1 uM, replicate 2
[11] = 48 h, 10 µM, compound concentration 10 uM, replicate 1
[12] = 48 h, 10 µM, compound concentration 10 uM, replicate 2

SMILES: COc1ccc2c(c1OCc1ccccc1)C[C@@H](C(=O)O)N(C(=O)C(c1ccccc1)c1ccccc1)C2 [OLODANRIGAN]
- Population Apoptotic (%) [1]: 46%
- Population Fragmented Nuclei (%) [1]: 17%
- Population Healthy Nuclei (%) [1]: 63%
- Population Hoechst High Intensity Objects (%) [1]: 7%
- Population Membrane Permeable-Phenotype (%) [1]: 1%
- Population Mitochondria Different-Phenotype (%) [1]: 2%
- Population Mitotic Cells (%) [1]: 53%
- Population Normal (%) [1]: 92%
- Population Pyknosed Nuclei (%) [1]: 19%
- Population Tubulin-Different-Phenotype (%) [1]: 29%
- Total Cell Count [1]: 157
- Population Apoptotic (%) [2]: 38%
- Population Fragmented Nuclei (%) [2]: 21%
- Population Healthy Nuclei (%) [2]: 50%
- Population Hoechst High Intensity Objects (%) [2]: 1%
- Population Membrane Permeable-Phenotype (%) [2]: 9%
- Population Mitochondria Different-Phenotype (%) [2]: 5%
- Population Mitotic Cells (%) [2]: 61%
- Population Normal (%) [2]: 98%
- Population Pyknosed Nuclei (%) [2]: 27%
- Population Tubulin-Different-Phenotype (%) [2]: 57%
- Total Cell Count [2]: 154
- Population Apoptotic (%) [3]: 31%
- Population Fragmented Nuclei (%) [3]: 11%
- Population Healthy Nuclei (%) [3]: 65%
- Population Hoechst High Intensity Objects (%) [3]: 0%
- Population Membrane Permeable-Phenotype (%) [3]: 1%
- Population Mitochondria Different-Phenotype (%) [3]: 7%
- Population Mitotic Cells (%) [3]: 68%
- Population Normal (%) [3]: 99%
- Population Pyknosed Nuclei (%) [3]: 23%
- Population Tubulin-Different-Phenotype (%) [3]: 28%
- Total Cell Count [3]: 140
- Population Apoptotic (%) [4]: 34%
- Population Fragmented Nuclei (%) [4]: 18%
- Population Healthy Nuclei (%) [4]: 54%
- Population Hoechst High Intensity Objects (%) [4]: 5%
- Population Membrane Permeable-Phenotype (%) [4]: 6%
- Population Mitotic Cells (%) [4]: 65%
- Population Normal (%) [4]: 94%
- Population Pyknosed Nuclei (%) [4]: 26%
- Population Tubulin-Different-Phenotype (%) [4]: 46%
- Total Cell Count [4]: 162
- Population Apoptotic (%) [5]: 65%
- Population Fragmented Nuclei (%) [5]: 18%
- Population Healthy Nuclei (%) [5]: 66%
- Population Hoechst High Intensity Objects (%) [5]: 6%
- Population Membrane Permeable-Phenotype (%) [5]: 0%
- Population Mitochondria Different-Phenotype (%) [5]: 1%
- Population Mitotic Cells (%) [5]: 34%
- Population Normal (%) [5]: 93%
- Population Pyknosed Nuclei (%) [5]: 15%
- Population Tubulin-Different-Phenotype (%) [5]: 26%
- Total Cell Count [5]: 159
- Population Apoptotic (%) [6]: 38%
- Population Fragmented Nuclei (%) [6]: 21%
- Population Healthy Nuclei (%) [6]: 53%
- Population Hoechst High Intensity Objects (%) [6]: 2%
- Population Membrane Permeable-Phenotype (%) [6]: 9%
- Population Mitochondria Different-Phenotype (%) [6]: 7%
- Population Mitotic Cells (%) [6]: 61%
- Population Normal (%) [6]: 97%
- Population Pyknosed Nuclei (%) [6]: 25%
- Population Tubulin-Different-Phenotype (%) [6]: 46%
- Total Cell Count [6]: 146
- Population Apoptotic (%) [7]: 53%
- Population Fragmented Nuclei (%) [7]: 10%
- Population Healthy Nuclei (%) [7]: 68%
- Population Hoechst High Intensity Objects (%) [7]: 2%
- Population Membrane Permeable-Phenotype (%) [7]: 1%
- Population Mitochondria Different-Phenotype (%) [7]: 3%
- Population Mitotic Cells (%) [7]: 46%
- Population Normal (%) [7]: 97%
- Population Pyknosed Nuclei (%) [7]: 21%
- Population Tubulin-Different-Phenotype (%) [7]: 21%
- Total Cell Count [7]: 136
- Population Apoptotic (%) [8]: 58%
- Population Fragmented Nuclei (%) [8]: 17%
- Population Healthy Nuclei (%) [8]: 62%
- Population Hoechst High Intensity Objects (%) [8]: 3%
- Population Membrane Permeable-Phenotype (%) [8]: 4%
- Population Mitochondria Different-Phenotype (%) [8]: 4%
- Population Mitotic Cells (%) [8]: 41%
- Population Normal (%) [8]: 96%
- Population Pyknosed Nuclei (%) [8]: 19%
- Population Tubulin-Different-Phenotype (%) [8]: 50%
- Total Cell Count [8]: 153
- Population Apoptotic (%) [9]: 42%
- Population Fragmented Nuclei (%) [9]: 27%
- Population Healthy Nuclei (%) [9]: 58%
- Population Hoechst High Intensity Objects (%) [9]: 3%
- Population Membrane Permeable-Phenotype (%) [9]: 0%
- Population Mitochondria Different-Phenotype (%) [9]: 2%
- Population Mitotic Cells (%) [9]: 57%
- Population Normal (%) [9]: 96%
- Population Pyknosed Nuclei (%) [9]: 14%
- Population Tubulin-Different-Phenotype (%) [9]: 20%
- Total Cell Count [9]: 154
- Population Apoptotic (%) [10]: 41%
- Population Fragmented Nuclei (%) [10]: 31%
- Population Healthy Nuclei (%) [10]: 52%
- Population Hoechst High Intensity Objects (%) [10]: 1%
- Population Membrane Permeable-Phenotype (%) [10]: 1%
- Population Mitochondria Different-Phenotype (%) [10]: 4%
- Population Mitotic Cells (%) [10]: 58%
- Population Normal (%) [10]: 98%
- Population Pyknosed Nuclei (%) [10]: 15%
- Population Tubulin-Different-Phenotype (%) [10]: 40%
- Total Cell Count [10]: 156
- Population Apoptotic (%) [11]: 57%
- Population Fragmented Nuclei (%) [11]: 15%
- Population Healthy Nuclei (%) [11]: 69%
- Population Hoechst High Intensity Objects (%) [11]: 5%
- Population Membrane Permeable-Phenotype (%) [11]: 1%
- Population Mitochondria Different-Phenotype (%) [11]: 5%
- Population Mitotic Cells (%) [11]: 42%
- Population Normal (%) [11]: 94%
- Population Pyknosed Nuclei (%) [11]: 15%
- Population Tubulin-Different-Phenotype (%) [11]: 27%
- Total Cell Count [11]: 146
- Population Apoptotic (%) [12]: 61%
- Population Fragmented Nuclei (%) [12]: 29%
- Population Healthy Nuclei (%) [12]: 58%
- Population Hoechst High Intensity Objects (%) [12]: 7%
- Population Membrane Permeable-Phenotype (%) [12]: 3%
- Population Mitotic Cells (%) [12]: 38%
- Population Normal (%) [12]: 92%
- Population Pyknosed Nuclei (%) [12]: 12%
- Population Tubulin-Different-Phenotype (%) [12]: 45%
- Total Cell Count [12]: 163
